# Article PMC7925372 (Journal of thrombosis and haemostasis : JTH, 2021)
# Substitutions are numbered along the chain they refer to.
# Legend:
# warfarin-resistant rats = conditions: cited from earlier work
# [1] = cited from earlier work
# [2] = test system: VKD carboxylation in UBIAD1-knockout FIXgla-PC/HEK293 cells; assay: VKD carboxylation in UBIAD1-knockout FIXgla-PC/HEK293 reporter cells; format: cell-based, human; conditions: increasing concentrations, 24 hours
# [3] = test system: VKD carboxylation of reporter-protein FIXgla-PC in FIXgla-PC/HEK293 cells; format: cell-based, human; conditions: 24 hours
# In short: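 FIXgla-PC/HEK293 cells are HEK293 cells stably expressing protein C whose Gla domain is swapped for factor IX's. They were cultured 24 h with test compound, either fixed at 1 μM or at increasing concentrations, as carboxylation substrate. FIXgla-PC carboxylation efficiency was measured by ELISA directly on culture medium. Activity was expressed relative to vitamin K1 set at 100%. Background activity comes from residual K vitamins in fetal bovine serum.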
# [4] = test system: VKD carboxylation of FIXgla-PC in FIXgla-PC/HEK293 cells (KO as substrate); assay: Inhibition of VKD carboxylation in FIXgla-PC/HEK293 cells with 5 μM KO; format: cell-based, human
# wild-type VKOR = assay: Inhibition potency of VKAs on VKOR transiently expressed in DGKO reporter cells; format: cell-based, human
# VKOR A26P = target: T1, VKOR A26P (Homo sapiens, UniProt Q9BQB6, A26P); assay: Inhibition potency of VKAs on VKOR mutation expressed in DGKO reporter cells; format: cell-based
# T1 sequence (Q9BQB6 1-163 A26P): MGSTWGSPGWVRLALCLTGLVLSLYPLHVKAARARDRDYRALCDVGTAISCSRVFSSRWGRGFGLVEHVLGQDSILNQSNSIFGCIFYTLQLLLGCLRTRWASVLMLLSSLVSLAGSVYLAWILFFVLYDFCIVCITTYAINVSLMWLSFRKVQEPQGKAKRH
# VKOR F55A = target: T2, VKOR F55A (Homo sapiens, UniProt Q9BQB6, F55A); assay: as above; format: cell-based
# T2 sequence (Q9BQB6 1-163 F55A): T1 sequence (Q9BQB6 1-163 A26P) with P26A, F55A
# VKOR W59R = target: T3, VKOR W59R (Homo sapiens, UniProt Q9BQB6, W59R); assay: as above; format: cell-based; conditions: read-out: IC50 ± standard deviation, 5 μM KO, 24 hours
# T3 sequence (Q9BQB6 1-163 W59R): T1 sequence (Q9BQB6 1-163 A26P) with P26A, W59R
# VKOR L128R = target: T4, VKOR L128R (Homo sapiens, UniProt Q9BQB6, L128R); assay: as above; format: cell-based; conditions: read-out: IC50 ± standard deviation, 5 μM KO, 24 hours
# T4 sequence (Q9BQB6 1-163 L128R): T1 sequence (Q9BQB6 1-163 A26P) with P26A, L128R
# VKOR Y139F = target: T5, VKOR Y139F (Homo sapiens, UniProt Q9BQB6, Y139F); assay: as above; format: cell-based; conditions: read-out: IC50 ± standard deviation, 5 μM KO, 24 hours
# T5 sequence (Q9BQB6 1-163 Y139F): T1 sequence (Q9BQB6 1-163 A26P) with P26A, Y139F
# [5] = test system: vitamin K reductase (DGKO reporter cells); format: cell-based, human; conditions: increasing concentrations
# HEK293 reporter cells = assay: Cell viability assay in reporter cells; format: cell-based, human; conditions: corresponding concentrations of the carboxylation assay
# [6] = test system: KO reductase (reduction of KO to vitamin K1); assay: HPLC-based KO reductase activity in GGCX-knockout HEK293 cells; format: cell-based, human; conditions: GGCX-knockout HEK293, 10 μM KO, 10 μM compound, 6 hours
# In short: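 GGCX-knockout FIXgla-PC/HEK293 cells (CRISPR-Cas9) were incubated 6 h in medium with 10 μM KO, with or without 10 μM test compound; DMSO-treated cells served as control. K vitamins were extracted from the cells and analysed by reversed-phase HPLC. KO reductase activity was scored as vitamin K1 formed, with vitamin E acetate as standard.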
# vitamin K reductase = assay: HPLC-based vitamin K reductase activity; format: cell-based, human; conditions: DGKO cells, 10 μM vitamin K1, 10 μM compound, 6 hours
# In short: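 Reporter cells lacking endogenous VKOR and VKORL (TALEN double knockout) were cultured 6 h with 10 μM vitamin K1, with or without 10 μM test compound; DMSO was the control. Cellular K vitamins were extracted for reversed-phase HPLC. Unstable KH2 was not measured; reduction was coupled to epoxidation, and activity was read as KO produced.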
# GGCX = assay: In vitro vitamin K epoxidation activity assay with GGCX enriched microsomes; format: biochemical; conditions: FLEEL, FIX-propeptide, KH2, 100 μM compound
# [7] = test system: VKD carboxylation of FIXgla-PC in FIXgla-PC/HEK293 cells; format: cell-based, human; conditions: 3 μM inhibitor, increasing concentrations of vitamin K1, 24 hours
# [8] = test system: UBIAD1-dependent VKD carboxylation; format: cell-based, human; conditions: UBIAD1 transiently expressed in UBIAD1-knockout cells, increasing concentrations
# In short: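 FIXgla-PC/HEK293 reporter cells with UBIAD1 knocked out by CRISPR-Cas9 were transiently transfected with UBIAD1 cDNA. Transfected cells were cultured with increasing concentrations of vitamin K analogue. FIXgla-PC carboxylation efficiency in the medium was then measured by ELISA, normalised to vitamin K1 as 100%.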
# [9] = test system: UBIAD1 (MK-4 production in HEK293 cells); assay: Conversion of vitamin K derivatives to MK-4 in FIXgla-PC/HEK293 cells; format: cell-based, human; conditions: 10 μM VK-K-COT plus 5 μM warfarin, 6 hours, HPLC
# [10] = test system: naturally occurring VKOR mutations; conditions: cell-based functional study; cited from earlier work
# [11] = 1 μM vitamin K derivative as substrate, FIXgla-PC/HEK293
smiles,measurement,setting,value
C/C(=C\CC1=C(Cl)C(=O)c2ccccc2C1=O)CCCC(C)CCCC(C)CCCC(C)C (stereo not shown) [Chloro-K],anticoagulant effect in warfarin-resistant rats,warfarin-resistant rats,effective anticoagulant
same,antagonism of vitamin K,[1],potent antagonist of vitamin K
"CC(C)=CCC/C(C)=C/CC/C(C)=C/CC/C(C)=C/CC1=C(C)C(=O)c2ccccc2C1=O [MK-4, menaquinone-4]",support of VKD carboxylation as substrate in UBIAD1-knockout cells,[2],can efficiently support VKD carboxylation
CC1=C(Cc2ccccc2)C(=O)c2ccccc2C1=O [VK-M-Ben],carboxylation activity (vitamin K1 normalized to 100%),[3]; [11],3%
same,"carboxylation activity as substrate, in words",[3]; [11],abolished carboxylation activity
CC1=C(CC2=CC=CC=CC=C2)C(=O)c2ccccc2C1=O [VK-M-COT],"carboxylation activity as substrate, in words",[3]; [11],activity lower than the background activity (DMSO)
same,dose-response of VKD carboxylation on concentration titration,[3]; increasing concentrations of vitamin K derivative,inhibitory dose-response curve
same,"inhibition of reporter-protein carboxylation, KO as substrate","[4]; FIXgla-PC/HEK293, 5 μM KO, increasing concentrations",inhibited reporter-protein carboxylation
same,inhibition potency lower than warfarin (fold),"[4]; IC50 ratio to warfarin, FIXgla-PC/HEK293, 5 μM KO",~ 20 fold
same,IC50 variation between warfarin-resistant VKOR mutations and wild-type VKOR,"wild-type VKOR; A26P, F55A, W59R, L128R, Y139F vs wild type",less than 3 fold
same,IC50,"VKOR A26P; read-out: IC50 ± standard deviation, VKOR A26P in DGKO cells, 5 μM KO, 24 hours",487 ± 75 nM
same,IC50,"VKOR F55A; read-out: IC50 ± standard deviation, VKOR F55A in DGKO cells, 5 μM KO, 24 hours",249 ± 66 nM
same,IC50,VKOR W59R,615 ± 101 nM
same,IC50,VKOR L128R,575 ± 132 nM
same,IC50,VKOR Y139F,658 ± 54 nM
same,"inhibition of reporter-protein carboxylation, vitamin K1 as substrate",[5],inhibited reporter-protein carboxylation
same,cytotoxicity (cell viability),HEK293 reporter cells,not due to the cytotoxicity
same,reduction of KO to vitamin K1 (HPLC),[6],significantly decreased
same,"reduction of vitamin K (production of KO, HPLC)",vitamin K reductase,significantly decreased
same,GGCX vitamin K epoxidation activity,GGCX,inhibits GGCX activity for vitamin K epoxidation
same,reversal of inhibition of VKD carboxylation by vitamin K1,[7],can be reversed equally with higher concentrations of vitamin K1
CC1=CC(=O)c2ccccc2C1=O [menadione],support of VKD carboxylation as substrate in UBIAD1-knockout cells,[2],unable to support reporter-protein carboxylation
same,VKD carboxylation activity after re-introduction of UBIAD1,[8],regained VKD carboxylation activity
"CC1=C(C/C=C(\C)CCC[C@H](C)CCC[C@H](C)CCCC(C)C)C(=O)c2ccccc2C1=O [vitamin K1, phylloquinone]",support of VKD carboxylation as substrate in UBIAD1-knockout cells,[2],can efficiently support VKD carboxylation
"CC(=O)CC(c1ccccc1)c1c(O)c2ccccc2oc1=O (stereo not shown) [warfarin, reference compound]",IC50,"[4]; Homo sapiens, HEK293, 24 h, read-out: IC50 for VKD carboxylation",12.5 nM
same,effect of warfarin-resistant VKOR mutations on inhibition potency,wild-type VKOR; all warfarin-resistant VKOR mutations tested vs wild type,up to 400 fold
same,increase of IC50 compared to wild-type VKOR,VKOR A26P; A26P vs wild type,60 fold
same,increase of IC50 compared to wild-type VKOR,VKOR F55A; F55A vs wild type,417 fold
same,MK-4 epoxide in cells on VKOR inactivation,[9],MK-4 epoxide accumulated
same,reversal of inhibition of VKD carboxylation by vitamin K1,[7],can be reversed equally with higher concentrations of vitamin K1
same,variation of warfarin resistance among naturally occurring VKOR mutations,[10],over 100 fold
